Measurements taken from ChEMBL document CHEMBL2040734, “Benzothiazoles: search for anticancer agents” (2012).

What was measured:
Type in all cases: functional
SNB-19 = assay: Growth inhibition of human SNB19 cells after 48 hrs by sulforhodamine B assay; conditions: SNB-19, 48 h
Procedure, shortened: (§1)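 Adherent NCI-60 lines were grown in RPMI 1640 with 5% FBS and 2 mM L-glutamine, plated at 5000–40,000 cells/well and preincubated 24 h. They were then exposed to five concentrations (0.01–100 µM, from a DMSO stock) for 48 h at 37 °C, 5% CO2. Cells were fixed with cold TCA (10% final, 60 min, 4 °C) and stained with 0.4% SRB. Dye was solubilized in 10 mM Tris base and A515 read. GI50 was derived from time-zero, control and treated absorbances.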

HCT-15 = assay: Cytotoxicity against human HCT15 cells assessed as cell growth at 10 uM after 48 hrs by sulforhodamine B assay; conditions: HCT-15, 48 h, read-out: Activity
Procedure, shortened: (§2)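 Five-dose NCI panel run at 0.01, 0.1, 1, 10 and 100 µM. Cells were in RPMI 1640 with 5% FBS and 2 mM L-glutamine, seeded at 5000–40,000 cells/well and pre-incubated 24 h. Drug was diluted from a DMSO stock into medium with 50 µg/ml gentamicin. Exposure was 48 h at 37 °C, 5% CO2. Cells were fixed with cold TCA and stained with 0.4% SRB, read at 515 nm. Percent growth came from time-zero, control and test absorbances.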

OVCAR-3 [1] = assay: Cytotoxicity against human OVCAR3 cells assessed as cell growth at 100 uM after 48 hrs by sulforhodamine B assay; conditions: OVCAR-3, 48 h, read-out: Activity
OVCAR-3 [2] = assay: Cytotoxicity against human OVCAR3 cells assessed as cell growth at 10 '-5 M after 48 hrs by sulforhodamine B assay; conditions: OVCAR-3, 48 h, read-out: Activity
UACC-62 = assay: Cytotoxicity against human UACC62 cells assessed as cell growth at 0.01 uM after 48 hrs by sulforhodamine B assay; conditions: UACC-62, 48 h, read-out: Activity
HCT-116 = assay: Cytotoxicity against human HCT116 cells assessed as cell growth at 0.1 uM after 48 hrs by sulforhodamine B assay; conditions: HCT-116, 48 h, read-out: Activity; procedure, shortened: as §2
T47D = assay: Cytotoxicity against human T47D cells assessed as cell growth at 100 uM after 48 hrs by sulforhodamine B assay; conditions: read-out: Activity
HT-29 [3] = assay: Growth inhibition of human HT-29 cells after 48 hrs by sulforhodamine B assay; conditions: HT-29, 48 h; procedure, shortened: as §1
BT-549 [4] = assay: Cytotoxicity against human BT549 cells assessed as cell growth at 1 uM after 48 hrs by sulforhodamine B assay; conditions: BT-549, 48 h, read-out: Activity
Procedure, shortened: (§3)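 NCI-60 five-dose screen. Cells were grown in RPMI 1640 with 5% FBS and 2 mM L-glutamine and preincubated 24 h. Compound (DMSO stock) was tested at 0.01, 0.1, 1, 10 and 100 µM for 48 h at 37 °C. Cells were fixed in situ with cold TCA (final 10%) and stained with 0.4% SRB. A515 was read, and percent growth was calculated against time-zero and control plates.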

SR = assay: Cytotoxicity against human SR cells assessed as cell growth at 10 uM after 48 hrs by sulforhodamine B assay; conditions: read-out: Activity
IGROV-1 = assay: Growth inhibition of human IGROV1 cells after 48 hrs by sulforhodamine B assay; conditions: IGROV-1, 48 h; procedure, shortened: as §1
NCI-H460 = assay: Growth inhibition of human NCI-H460 cells after 48 hrs by sulforhodamine B assay; conditions: NCI-H460, 48 h; procedure, shortened: as §1
COLO 205 = assay: Cytotoxicity against human COLO205 cells assessed as cell growth at 10 '-5 M after 48 hrs by sulforhodamine B assay; conditions: COLO 205, 48 h, read-out: Activity
Procedure, shortened: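 Primary NCI-60 single-dose screen at 10 µM. Cells were grown in RPMI 1640 with 5% FBS and 2 mM L-glutamine and plated 24 h before drug addition. Compound was solubilized in DMSO, then exposed for 48 h at 37 °C under 5% CO2. Cells were TCA-fixed and stained with SRB, and absorbance was read at 515 nm. Growth was expressed relative to time-zero and untreated controls.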

EKVX [5] = assay: Cytotoxicity against human EKVX cells assessed as cell growth at 0.01 uM after 48 hrs by sulforhodamine B assay; conditions: read-out: Activity; procedure, shortened: as §2
BT-549 [6] = assay: Growth inhibition of human BT549 cells after 48 hrs by sulforhodamine B assay; conditions: BT-549, 48 h
Procedure, shortened: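 Cells were in RPMI 1640 with 5% FBS and pre-incubated 24 h. Read-out was TCA fixation, SRB staining and absorbance at 515 nm. GI50 was the concentration where [(Ti−Tz)/(C−Tz)]×100 = 50, taken from log concentration vs % growth curves. It is given as ">" the top concentration when not reached.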

SK-MEL-28 = assay: Cytotoxicity against human SK-MEL-28 cells assessed as cell growth at 0.01 uM after 48 hrs by sulforhodamine B assay; conditions: SK-MEL-28, 48 h, read-out: Activity
MDA-MB-468 = assay: Cytotoxicity against human MDA-MB-468 cells assessed as cell growth at 1 uM after 48 hrs by sulforhodamine B assay; conditions: MDA-MB-468, 48 h, read-out: Activity
SN12C = assay: Cytotoxicity against human SN12C cells assessed as cell growth at 0.1 uM after 48 hrs by sulforhodamine B assay; conditions: read-out: Activity
OVCAR-5 = assay: Cytotoxicity against human OVCAR5 cells assessed as cell growth at 0.1 uM after 48 hrs by sulforhodamine B assay; conditions: OVCAR-5, 48 h, read-out: Activity
MOLT-4 = assay: Cytotoxicity against human MOLT4 cells assessed as cell growth at 0.01 uM after 48 hrs by sulforhodamine B assay; conditions: MOLT-4, 48 h, read-out: Activity
HT-29 [7] = assay: Cytotoxicity against human HT-29 cells assessed as cell growth at 10 uM after 48 hrs by sulforhodamine B assay; conditions: HT-29, 48 h, read-out: Activity; procedure, shortened: as §2
UACC-257 = assay: Cytotoxicity against human UACC257 cells assessed as cell growth at 100 uM after 48 hrs by sulforhodamine B assay; conditions: UACC-257, 48 h, read-out: Activity
A549 = assay: Cytotoxicity against human A549 cells assessed as cell growth at 10 uM after 48 hrs by sulforhodamine B assay; conditions: A549, 48 h, read-out: Activity; procedure, shortened: as §3
NCI/ADR-RES = assay: Cytotoxicity against human NCI/ADR-RES cells assessed as cell growth at 100 uM after 48 hrs by sulforhodamine B assay; conditions: read-out: Activity
EKVX [8] = assay: Cytotoxicity against human EKVX cells assessed as cell growth at 1 uM after 48 hrs by sulforhodamine B assay; conditions: read-out: Activity; procedure, shortened: as §2
A498 = assay: Cytotoxicity against human A498 cells assessed as cell growth at 10 uM after 48 hrs by sulforhodamine B assay; conditions: A498, 48 h, read-out: Activity; procedure, shortened: as §3
LOX IMVI = assay: Cytotoxicity against human LOXIMVI cells assessed as cell growth at 0.01 uM after 48 hrs by sulforhodamine B assay; conditions: read-out: Activity

## Cc1ccc2nc(Nc3c(C)cccc3C)sc2c1
SNB-19
  GI50: 5.83 µM
  LC50 (concentration causing 50% net cell kill): > 100 µM
  TGI: > 100 µM
HCT-15
  growth at 10 µM: 23%
OVCAR-3 [1]
  growth at 100 µM: 66%
OVCAR-3 [2]
  growth at 10 µM: 18.7%
UACC-62
  growth at 0.01 µM: 92%
HCT-116
  growth at 0.1 µM: 103%
T47D
  growth at 100 µM: 46%
HT-29 [3]
  GI50: 0.629 µM
  LC50 (concentration killing 50% of cells): > 100 µM
  TGI: > 100 µM
BT-549 [4]
  growth at 1 µM: 63%
SR
  growth at 10 µM: 13%
IGROV-1
  GI50: 4.16 µM
  LC50 (50% net cell kill): > 100 µM
  TGI: > 100 µM
NCI-H460
  LC50 (concentration killing 50% of cells): > 100 µM
  TGI: > 100 µM
COLO 205
  growth at 10 µM: 32.2%
EKVX [5]
  growth at 0.01 µM: 93%
BT-549 [6]
  TGI: > 100 µM
BT-549 [6]; read-out: LC50 (the source's name)
  CC50: > 100 µM
SK-MEL-28
  growth at 0.01 µM: 94%
MDA-MB-468
  growth at 1 µM: 21%
SN12C
  growth at 0.1 µM: 86%
OVCAR-5
  growth at 0.1 µM: 106%
MOLT-4
  growth at 0.01 µM: 104%
HT-29 [7]
  growth at 10 µM: 10%
UACC-257
  growth at 100 µM: 73%
A549
  growth at 10 µM: 44%
NCI/ADR-RES
  growth at 100 µM: 46%
EKVX [8]
  growth at 1 µM: 62%
A498
  growth at 10 µM: -1%
LOX IMVI
  growth at 0.01 µM: 94%

## Clc1cccc(Cl)c1Nc1nc2cccc(Cl)c2s1
SNB-19
  GI50: 1.34 µM
  LC50 (concentration causing 50% net cell kill): 6.74 µM
  TGI: 3 µM
HCT-15
  growth at 10 µM: -85%
OVCAR-3 [1]
  growth at 100 µM: -76%
OVCAR-3 [2]
  growth at 10 µM: -61.4%
UACC-62
  growth at 0.01 µM: 94%
HCT-116
  growth at 0.1 µM: 99%
T47D
  growth at 100 µM: -64%
HT-29 [3]
  GI50: 1.29 µM
  LC50 (concentration killing 50% of cells): 6.97 µM
  TGI: 2.99 µM
BT-549 [4]
  growth at 1 µM: 79%
SR
  growth at 10 µM: -49%
IGROV-1
  GI50: 1.12 µM
  LC50 (50% net cell kill): 8.96 µM
  TGI: 3.17 µM
NCI-H460
  GI50: 1.32 µM
  TGI: 2.97 µM
COLO 205
  growth at 10 µM: -90%
EKVX [5]
  growth at 0.01 µM: 96%
BT-549 [6]
  GI50: 1.5 µM
  TGI: 3.01 µM
SK-MEL-28
  growth at 0.01 µM: 93%
MDA-MB-468
  growth at 1 µM: 23%
SN12C
  growth at 0.1 µM: 85%
OVCAR-5
  growth at 0.1 µM: 92%
MOLT-4
  growth at 0.01 µM: 107%
HT-29 [7]
  growth at 10 µM: -71%
UACC-257
  growth at 100 µM: -67%
A549
  growth at 10 µM: -65%
NCI/ADR-RES
  growth at 100 µM: -55%
EKVX [8]
  growth at 1 µM: 15%
A498
  growth at 10 µM: -97%
LOX IMVI
  growth at 0.01 µM: 94%
